Source: PubChem BioAssay
NPY-Y1 PAM-ag: potentiates or activates human NPY-Y1 receptor; NPY-Y1 expressing cells, potentiator/agonist activation; P25929; activation, % at 3.6 µM; 220,000 compounds, 0.37% hits; in the data active means activation above about 33%, passing the limit was not always enough;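 further: cells stimulated with NPY at EC10 then isoproterenol at EC100; 0% = low agonist plus stimulus and 100% = saturating agonist plus stimulus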
Target sequence (P25929 whole entry, looked up): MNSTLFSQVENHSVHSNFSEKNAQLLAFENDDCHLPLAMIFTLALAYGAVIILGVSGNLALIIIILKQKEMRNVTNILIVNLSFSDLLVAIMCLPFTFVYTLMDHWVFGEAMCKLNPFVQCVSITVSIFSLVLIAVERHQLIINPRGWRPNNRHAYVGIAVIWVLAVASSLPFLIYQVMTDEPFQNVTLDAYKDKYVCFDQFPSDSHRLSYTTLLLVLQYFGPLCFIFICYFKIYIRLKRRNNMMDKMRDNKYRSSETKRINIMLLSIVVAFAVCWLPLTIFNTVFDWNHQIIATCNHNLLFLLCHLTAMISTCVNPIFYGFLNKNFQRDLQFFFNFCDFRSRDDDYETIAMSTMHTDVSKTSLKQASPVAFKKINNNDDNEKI
NPY-Y2 antag: antagonists of human neuropeptide Y receptor Y2. AID 793. 140,000 compounds, 0.99% hits. P49146. inhibition, % at 2.7 µM. NPY-Y2 expressing cells, antagonist mode; in the data active means inhibition above about 17%;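 further: 0% = vehicle with agonist challenge and 100% = reference antagonist with challenge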
NPY-Y2 PAM-ag: potentiates or activates human NPY-Y2 receptor; cells expressing NPY-Y2, potentiator/agonist read-out; activation, % at 3.6 µM; 220,000 compounds, 0.45% hits; in the data active means activation above about 27%;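 further: cells stimulated with NPY near EC25 plus isoproterenol at EC100; 0% = vehicle plus submaximal agonist and 100% = vehicle plus saturating agonist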
NPY Y1 blocker: blocks the human neuropeptide Y Y1 receptor. P25929. HEK293-CNG Y1 cells, membrane potential fluorescence; NPY at EC95, then isoproterenol. inhibition, % at 3.6 µM. 200,000 compounds, 1% hits. AID 1040;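 active means inhibition above the campaign mean inhibition of all tested compounds plus 3 SD, cut at about 20% in these data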;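 further: 0% = DMSO wells given NPY plus isoproterenol and 100% = isoproterenol alone without NPY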
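material = HEK293 cells with Y1 receptor plus CNG channel | also added = NPY 25 nM then isoproterenol 1 µM plus Ro 20-1724 25 µM | schedule = dye 3 h, compound 60 min room temperature, stimulation 45 min | measured by = membrane potential fluorescence | benchmarks = high control isoproterenol alone, low control NPY with isoproterenol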
An asterisk follows results filed as active; . = no result given. Sampled rows, rich in hits. Any-hit rate of the full collection: about 1.9%.

SMILES | NPY-Y1 PAM-ag | NPY-Y2 antag | NPY-Y2 PAM-ag | NPY Y1 blocker
Cc1ccc(C(c2nnnn2CCc2ccccc2)N2CCC(C)CC2)cc1 (stereo not given) | -6 | 10 | 9 | 2
COc1cc2c(cc1OC)C(c1cccc([N+](=O)[O-])c1)N(C(=O)c1ccc(F)cc1)CC2 (stereo not given) | -27 | 33* | -2 | 32*
COCCCNC(=O)c1c(N)n(/N=C/c2cccs2)c2nc3ccccc3nc12 | -2 | 19* | 6 | 7
CCOc1ccc(CCNC(=O)CSc2cc(=O)n(CC)c3ccccc23)cc1OCC | -4 | 1 | 2 | 6
COc1ccccc1C(CC(=O)c1ccccc1)CC(=O)c1ccccc1 | -18 | . | -14 | 21*
CC(C)(C)NCC(O)COc1cccc2c1C[C@H](O)[C@H](O)C2 (stereo not given in full) | 118* | 2 | 102* | -10
O=C(O)CCC(=O)Nc1nc(-c2ccccc2)cs1 | -41 | 22* | -14 | 12
N#Cc1nc(Cl)c(Cl)c(NN)c1Cl | 5 | . | -15 | .
OC(COc1cccc2ccccc12)CN1CCCC1 (stereo not given) | 99* | 3 | 94* | -15
Cc1n[nH]c(=S)n1/N=C/c1ccccc1OCc1ccc(Cl)cc1 | -39 | 88* | -21 | 28*
N=c1n(CCO)c2ccccc2n1Cc1ccc(Cl)cc1 | -27 | 6 | -20 | 11
CN1C=CC=C/C1=C1\SC(=S)N(C2CCCCC2)C1=O | 114* | -2 | 106* | -10
Cc1ccc(C)c(OCC(=O)Nc2nonc2NC(=O)COc2cc(C)ccc2C)c1 | -72 | 21* | -8 | 24*
CCOC(=O)c1cnc2ccc(OCC)cc2c1N(C)Cc1ccccc1 | -51 | 35* | -18 | 31*
Cc1ccc(C(C(=O)NC2CCCCC2)N(Cc2ccco2)C(=O)Cn2cnc3ccccc32)cc1 (stereo not given) | -65 | 75* | -42 | 34*
CC(Nc1nc(N2CCCCC2)nc2ccccc12)c1ccccc1 (stereo not given) | -26 | 45* | -16 | 46*
C/C(=N\Nc1nc2ccccc2s1)c1ccc2c(c1)OCO2 | -13 | 31* | -9 | 35*
CC1(C)CNC(=O)c2sc(NC(=O)c3ccccc3Cl)nc2C1 | 4 | . | -4 | -4
CC(CCc1ccccc1)NC(=O)/C=C/c1ccc(Cl)cc1 (stereo not given) | -47 | 21* | -21 | 32*
CCOC(=O)c1c(NC(=O)CSc2nc3ccccc3s2)sc(C(C)=O)c1C | -33 | 22* | -32 | 39*
CCCS(=O)(=O)N1CCN(C(=O)c2cccc(OC)c2)CC1 | 11 | 2 | -12 | -4
O=C(CCSCCc1ccccn1)Nc1c(F)c(F)c(F)c(F)c1F | -3 | 3 | -2 | 10
COc1ccc(OC)c(C2=Nn3c(nnc3C3CCCCC3)SC2)c1 | -34 | 4 | -5 | 4
COC(=O)c1ccc(COC(=O)CNC(=O)c2ccco2)cc1 | 0 | 2 | -4 | 9
O=C(NC1CC1)c1cc(-c2ccccn2)nc2ccccc12 | -7 | 3 | -10 | -1
SMILES | NPY-Y1 PAM-ag | NPY-Y2 antag | NPY-Y2 PAM-ag | NPY Y1 blocker
Nc1nc(-c2ccccc2)c(N=Nc2ccccc2Cl)s1 | 95* | -14 | 79* | -27
C=CCSc1nc(N)c(C#N)c(-c2ccc(C)cc2)c1C#N | 45* | -7 | 45* | -12
COc1c(Cl)cc(Cl)cc1CNCCO | -11 | . | -4 | 5
Nc1c(N2CCCCC2)c2ccccc2oc1=O | 3 | . | 6 | 1
Cc1cccc(C)c1NC(=O)C[N+](C)(C)CC(O)COc1cccc2ccccc12 (stereo not given) | 98* | . | 66* | -10
O=[N+]([O-])c1cc(Cl)cc(/C=N/NC(=S)Nc2ccc(S(=O)(=O)N3CCOCC3)cc2)c1O | 35 | . | 25 | .
Cc1ccc(S(=O)(=O)N2CCN(CCO)CC2)cc1-c1nnc2c3ccccc3c(C)nn12 | -40 | 57* | -28 | 11
O=C(c1ccc2c(c1)OCO2)N(Cc1ccco1)C1(C(=O)NC2CCCCC2)CCCCC1 | -44 | 28* | -7 | 51*
Cc1ccc(CN2CCSc3ccc(C(=O)NCc4cccnc4)cc32)cc1 | -14 | . | -4 | 10
Nc1c(C(=O)Nc2ccccc2)c2nc3ccccc3nc2n1-c1ccc(O)cc1 | 55* | . | 46* | .
CC1CCC(C(C)C)C(OC(=O)C[n+]2cc(-c3ccc(Cl)cc3)n3c2CCC3)C1 (stereo not given) | -30 | . | -11 | .
CCCC(=O)Nc1cccc(-c2nc3ccccc3c(=O)o2)c1 | 4 | . | 4 | -2
COc1ccc(S(=O)(=O)NC(C)(C)C)cc1-c1nnc2c3ccccc3c(C)nn12 | -46 | 36* | -28 | 30*
CCOc1ccc(-c2nc[nH]c2[N+](=O)[O-])cc1 | 9 | . | 1 | 2
COc1cc(NC(=O)c2ccc(C(C)(C)C)cc2)c(OC)cc1NC(=O)CN1CCCCC1 | 11 | . | -3 | -3
COc1ccccc1CC(=O)Nc1ccc(-c2noc(COc3cccc(C)c3C)n2)cc1 | 10 | 22* | -23 | 33*
O=C(Nc1ccc2ccccc2c1)C(c1ccccc1)C1CCCC1 (stereo not given) | -14 | 22* | -4 | 33*
C/C(=C\C(=O)c1ccc(Br)cc1)NCc1ccc2c(c1)OCO2 | 12 | 13 | -8 | 21*
CCN(CC)C(=O)CSc1nnc([C@@H](N)C(C)C)o1 | 2 | . | 2 | .
CCc1nc(N2CCCC(C)C2)c2oc3ccccc3c2n1 (stereo not given) | -25 | 29* | -23 | 38*
Clc1ccc(-c2csc3ncnc(NCCN4CCOCC4)c23)cc1 | 1 | 5 | -5 | -6
Cc1ccc(Oc2ccc(OCC(=O)NC(CC(C)C)C(=O)O)cc2)cc1 (stereo not given) | -8 | . | 0 | 13
CC1(C)SC(=S)N(/N=C/c2ccc(O)cc2)C1N(O)C(=O)Nc1ccc([N+](=O)[O-])cc1 (stereo not given) | 38 | -5 | 33* | -17
Cc1ccc(-c2cnc(NCc3cc4c(cc3[N+](=O)[O-])OCO4)n2C)cc1C | 102* | . | 88* | -16
CC(C)C(c1nnnn1C(C)(C)C)N1CCN(c2cccc(Cl)c2)CC1 (stereo not given) | -14 | 22* | -4 | 48*
SMILES | NPY-Y1 PAM-ag | NPY-Y2 antag | NPY-Y2 PAM-ag | NPY Y1 blocker
COc1ccc(-c2nnc(SCc3ncc(-c4ccccc4)o3)o2)cc1 | -24 | 21* | -25 | 21*
Cn1ccnc1C1CCCCN1Cc1nc(Cc2ccccc2F)no1 (stereo not given) | 8 | . | -3 | 8
CC(C)CNC(=S)NC(=O)c1ccc(F)cc1 | -10 | 0 | 2 | -1
CC(=O)c1ccc(NC(=O)C(=O)c2cn(CC(=O)N3CCCCC3)c3ccccc23)cc1 | 4 | 1 | 7 | -1
S=c1[nH]nc(-c2cc(-c3ccco3)[nH]n2)n1-c1ccccc1Cl | 7 | 17 | 1 | 0
O=C1CCC(=O)N1c1nc2n(n1)C(c1ccccc1)C=C(c1ccc(Br)cc1)N2 (stereo not given) | 89* | 0 | 7 | -6
CCCOc1ccc(CN(CCC#N)C(=S)NC(=O)c2ccccc2)cc1 | -13 | 2 | -5 | -2
